ChEMBL document CHEMBL1154463, “Synthesis and induction of G0-G1 phase arrest with apoptosis of 3,5-dimethyl-6-phenyl-8-(trifluoromethyl)-5,6-dihydropyrazolo[3,4-f][1,2,3,5]tetrazepin-4(3H)-one” (Eur J Med Chem, 2008)
Counter-ions that a name gives are not always drawn. Calls of active or inactive are those of the source. No cut-off for these calls is given here.

What was measured:
[1] = test system: HL-60; experiment: Induction of apoptosis in multidrug resistant human HL60 cells after 48 hrs; format: functional, cell-based; conditions: HL-60, 48 h
How it was run: (§1)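 Cells exposed 48 h to a range of concentrations, then 2 × 10⁵ cells pelleted (300 × g) and stained with acridine orange and ethidium bromide ([…]). Read by fluorescence microscopy under oil immersion. Apoptosis scored by perinuclear chromatin condensation and apoptotic bodies, counting ≥300 cells. AC50 = concentration giving 50% apoptotic cells. Bars: SE.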

[2] = test system: HL-60; experiment: Induction of apoptosis in human HL60 cells after 48 hrs; format: functional, cell-based; conditions: HL-60, 48 h; how it was run: as §1
[3] = test system: HL-60; experiment: human HL60 cells after 48 hrs; conditions: HL-60, 48 h
[4] = test system: K562; experiment: Induction of apoptosis in human K562 cells assessed as accumulation at sub GO-G1 phase accumulation after 24 hrs by flow cytometry; format: functional, cell-based
How it was run: (§2)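 K562 cells cultured 24 h and 48 h without compound or at 25, 50 or […] (unit as printed). Cells washed in ice-cold PBS, resuspended at 10⁶/ml in hypotonic propidium iodide ([…])/0.03% v/v NP-40 in 0.1% sodium citrate for 30 min. DNA content read by flow cytometry as single-parameter histograms; G0–G1 and sub-G0–G1 fractions taken as percent of cells.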

[5] = test system: K562; experiment: Cell cycle arrest in human K562 cells assessed as accumulation at GO-G1 phase at 50 uM after 24 hrs by flow cytometry; format: functional; how it was run: as §2
[6] = test system: K562; experiment: Induction of apoptosis in human K562 cells assessed as accumulation at sub GO-G1 phase accumulation at 50 uM after 48 hrs by flow cytometry; format: functional; how it was run: as §2
[7] = test system: HL-60; experiment: Cytotoxicity against multidrug-resistant human HL60 cells after 48 hrs by trypan blue exclusion method; format: functional, cell-based; conditions: HL-60, 48 h
How it was run: (§3)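 2 × 10⁵ cells in 1 ml complete medium treated with a range of concentrations, added as freshly prepared DMSO solution (final DMSO ≤0.3% v/v), for 48 h. Viable cells counted and expressed as percent of untreated control proliferation; IC50 = concentration inhibiting 50% of growth, from 48 h exposure. Bars: SE.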

[8] = test system: K562; experiment: Cytotoxicity against imatinib mesylate-resistant human K562 cells after 48 hrs by trypan blue exclusion method; format: functional, cell-based; conditions: K562, 48 h; how it was run: as §3
[9] = test system: K562; experiment: Cell cycle arrest in human K562 cells assessed as accumulation at GO-G1 phase after 24 hrs by flow cytometry; format: functional, cell-based; how it was run: as §2
[10] = test system: K562; experiment: Induction of apoptosis in human K562 cells assessed as accumulation at sub GO-G1 phase accumulation at 50 uM after 24 hrs by flow cytometry; format: functional; how it was run: as §2
[11] = test system: K562; experiment: Cytotoxicity against human K562 cells after 48 hrs by trypan blue exclusion method; format: functional, cell-based; conditions: K562, 48 h; how it was run: as §3
[12] = test system: K562; experiment: Induction of apoptosis in imatinib mesylate-resistant human K562 cells after 48 hrs; format: functional, cell-based; how it was run: as §1
[13] = test system: HL-60; experiment: Cytotoxicity against human HL60 cells after 48 hrs by trypan blue exclusion method; format: functional, cell-based; conditions: HL-60, 48 h; how it was run: as §3
[14] = test system: K562; experiment: Induction of apoptosis in human K562 cells after 48 hrs; format: functional, cell-based; conditions: K562, 48 h
[15] = test system: K562; experiment: Cell cycle arrest in human K562 cells assessed as accumulation at GO-G1 phase at 50 uM after 48 hrs by flow cytometry; format: functional; how it was run: as §2

With `COc1cc([C@@H]2c3cc4c(cc3[C@@H](O[C@@H]3O[C@@H]5CO[C@@H](C)O[C@H]5[C@H](O)[C@H]3O)[C@H]3COC(=O)[C@H]23)OCO4)cc(OC)c1O` [ETOPOSIDE] the AC50 [1] was greater than 400 µM and the AC50 [2] was 0.4 µM.
`COc1cccc2c1C(=O)c1c(O)c3c(c(O)c1C2=O)C[C@@](O)(C(C)=O)C[C@@H]3O[C@H]1C[C@H](N)[C@H](O)[C@H](C)O1` [DAUNORUBICIN] was tested, and the AC50 [1] was 38 µM and the AC50 [3] was 0.1 µM.
In the case of `CN1N=Nc2c(C(F)(F)F)nn(-c3ccccc3)c2N(C)C1=O`, the AC50 [1] is reported as 38 µM, the Activity [4] is reported as “inactive” and the Activity [5] is reported as 60.7%. For the same compound, the Activity [6] was 52.2%, the IC50 [7] was 30 µM and the IC50 [8] was 38 µM. The Activity [9] was “Dose-dependent effect”, the Activity [10] was 5% and the IC50 [11] was 40 µM. The AC50 ([12]; K562, 48 h) was 62 µM, the IC50 [13] was 21 µM and the AC50 [14] was 57 µM. It also gave an Activity [15] of 28.7% and an AC50 [2] of 36 µM.
For `CS(=O)(=O)OCCCCOS(C)(=O)=O`, the Activity [12] was “Active”.
With `Cc1ccc(NC(=O)c2ccc(CN3CCN(C)CC3)cc2)cc1Nc1nccc(-c2cccnc2)n1` [IMATINIB MESYLATE] the AC50 [14] was 62 µM.
